Here are results for 19 compounds from ChEMBL document CHEMBL3272118, “Structure and tumor-promoting activity of analogues of anthralin (1,8-dihydroxy-9-anthrone)” (J Med Chem, 1978).

In series [1] the test system is Mus musculus. Description: Toxicity in ICR/Ha Swiss mouse assessed as median survival time at 80 ug administered three times a week. Format: organism-based. Conditions: in vivo; call rule not given here.
Series [2] relates to Mus musculus. Nature of the series: Tumor promoting activity in ICR/Ha Swiss mouse at 80 ug administered three times a week measured for 521 days. Format: ADME, organism-based. Particulars: in vivo, 12504 h.
Series [3] has as its system Mus musculus. Nature of the series: Tumor promoting activity in ICR/Ha Swiss mouse at 124 ug administered three times a week measured for 370 days. Format: ADME, organism-based. Particulars: in vivo, 8880 h. In a few lines: (§1)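 Two-stage carcinogenesis on clipped backs of female ICR/Ha Swiss mice (8 weeks, ectromelia-vaccinated): one subcarcinogenic topical dose of 7,12-dimethylbenz[a]anthracene, then repeated skin application of test agent, dosed equimolar to anthralin except where toxicity required lower, for 370 days. Tumors >1 mm persisting ≥30 days counted; carcinomas confirmed histologically at autopsy.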

The test system of series [4] is Mus musculus. Nature of the series: Tumor promoting activity in ICR/Ha Swiss mouse at 80 ug administered three times a week measured for 370 days. Format: ADME, organism-based. Particulars: in vivo, 8880 h. In a few lines: as §1
For series [5], the system named is Mus musculus. Nature of the series: Tumor promoting activity in ICR/Ha Swiss mouse at 85 ug administered three times a week measured for 370 days. Format: ADME, organism-based. Particulars: in vivo, 8880 h. In a few lines:
as §1

Series [6] has as its system Mus musculus. Description: Tumor promoting activity in ICR/Ha Swiss mouse at 76 ug administered three times a week measured for 370 days. Format: ADME, organism-based. Particulars: in vivo, 8880 h. The procedure, abridged: as §1
Series [7] deals with Mus musculus. Description: Tumor promoting activity in ICR/Ha Swiss mouse at 228 ug administered three times a week measured for 370 days. Conditions: in vivo, 8880 h. Format: ADME, organism-based. In a few lines: as §1
Series [8] has as its system Mus musculus. Nature of the series: Tumor promoting activity in ICR/Ha Swiss mouse at 300 ug administered three times a week measured for 521 days. Format: ADME, organism-based. Particulars: in vivo, 12504 h. The procedure, abridged:
(§2)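 Female ICR/Ha Swiss mice, 8 weeks old, vaccinated against ectromelia, backs clipped. Repeated skin application after a single subcarcinogenic dose of 7,12-dimethylbenz[a]anthracene. Groups of twenty mice; test ran 521 days; median survival time recorded. Tumors >1 mm persisting ≥30 days counted; autopsy with histological confirmation.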

Series [9] has as its system Mus musculus. Nature of the series: Toxicity in ICR/Ha Swiss mouse assessed as median survival time at 300 ug administered three times a week. Format: organism-based. Particulars: in vivo. In a few lines:
as §2

For series [10], the system named is Mus musculus. Nature of the series: Tumor promoting activity in ICR/Ha Swiss mouse at 75 ug administered three times a week measured for 370 days. Format: ADME, organism-based. Particulars: in vivo, 8880 h. The procedure, abridged: as §1
Series [11] has as its system Mus musculus. Description: Tumor promoting activity in ICR/Ha Swiss mouse at 136 ug administered three times a week measured for 370 days. Particulars: in vivo, 8880 h. Format: ADME, organism-based. In a few lines:
as §1

Series [12] concerns Mus musculus. Nature of the series: Tumor promoting activity in ICR/Ha Swiss mouse at 15 ug administered three times a week measured for 370 days. Format: ADME, organism-based. Conditions: in vivo, 8880 h. In a few lines:
as §1

The nature of series [13]: Metal chelating activity of the compound assessed as stability constant of metal chelate at 2 to 9 x 10^-5 M using copper. Format: physicochemical. In a few lines:
(§3)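 Stability constants by the Rossotti and Rossotti spectrophotometric method in dimethyl sulfoxide: eight solutions of anthralin from 2.0×10^-5 to 9.0×10^-5 M with metal acetate at matching concentrations, spectra read 400–650 nm at 25 °C.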

Series [14] in a line: Metal chelating activity of the compound assessed as stability constant of metal chelate at 2 to 9 x 10^-5 M using Mg2+. Format: physicochemical. In a few lines:
as §3

A short description of series [15]: Metal chelating activity of the compound assessed as metal-compound complex formation using copper. Format: physicochemical. In a few lines: (§4)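 Chelates prepared by adding 0.5 molar equiv of metal acetate in anhydrous ethanol to the ligand (2.0 mmol) dissolved in warm anhydrous ethanol. Metal:ligand ratio in dimethyl sulfoxide by Job's continuous variation: ligand (DHAQ 1.0×10^-4 M or anthralin 2.0×10^-4 M) and equimolar metal acetate mixed in nine solutions at ligand mole fractions 0.1–0.9, spectra recorded 400–650 nm.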

Series [16] can be described thus: Metal chelating activity of the compound assessed as stability constant of metal chelate at 2 to 9 x 10^-5 M using Ca2+. Format: physicochemical. In a few lines: as §3
A short description of series [17]: Metal chelating activity of the compound assessed as stability constant of metal chelate at 2 to 9 x 10^-5 M using Zn2+. Format: physicochemical. The procedure, abridged: as §3
Series [18] is described as follows: Metal chelating activity of the compound assessed as stability constant of metal chelate at 2 to 9 x 10^-5 M using Mn2+. Format: physicochemical. In a few lines:
as §3

Series [19] can be described thus: Metal chelating activity of the compound assessed as stability constant of metal chelate at 1 to 4.5 x 10^-5 M using Mg2+. Format: physicochemical. In a few lines:
(§5)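 Spectrophotometric method of Rossotti and Rossotti in dimethyl sulfoxide: eight solutions of DHAQ from 1.0×10^-5 to 4.5×10^-5 M with metal acetate at the same concentrations, absorption spectra recorded 400–650 nm at 25 °C, stability constants calculated from these.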

A short description of series [20]: Metal chelating activity of the compound assessed as metal-compound complex formation using zinc. Format: physicochemical. In a few lines: as §4
Series [21] can be described thus: Metal chelating activity of the compound assessed as metal-compound complex formation using Ca2+. Format: physicochemical. In a few lines: as §4
Series [22] can be described thus: Metal chelating activity of the compound assessed as metal-compound complex formation using Mn2+. Format: physicochemical. The procedure, abridged:
as §4

The nature of series [23]: Metal chelating activity of the compound assessed as stability constant of metal chelate at 1 to 4.5 x 10^-5 M using copper. Format: physicochemical. In a few lines:
as §5

A short description of series [24]: Metal chelating activity of the compound assessed as metal-compound complex formation using Mg2+. Format: physicochemical. In a few lines: as §4
The nature of series [25]: Metal chelating activity of the compound assessed as stability constant of metal chelate at 1 to 4.5 x 10^-5 M using Mn2+. Format: physicochemical. The procedure, abridged:
as §5

Series [26] is described as follows: Metal chelating activity of the compound assessed as stability constant of metal chelate at 1 to 4.5 x 10^-5 M using Ca2+. Format: physicochemical. In a few lines:
as §5

The nature of series [27]: Metal chelating activity of the compound assessed as stability constant of metal chelate at 1 to 4.5 x 10^-5 M using Zn2+. Format: physicochemical. In a few lines: as §5
Series [28] relates to Mus musculus. Nature of the series: Tumor promoting activity in ICR/Ha Swiss mouse at 62 ug administered three times a week measured for 370 days. Format: ADME, organism-based. Conditions: in vivo, 8880 h. In a few lines:
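Female ICR/Ha Swiss mice, ectromelia-vaccinated, started at 8 weeks, backs clipped the day before treatment. Single subcarcinogenic topical dose of 7,12-dimethylbenz[a]anthracene, then repeated skin applications at doses equimolar to the positive-control promoter, over 370 days. Tumors >1 mm persisting ≥30 days were counted cumulatively and confirmed on H&E histology at autopsy. Controls received test compound alone or no treatment.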

Consider `O=C1c2ccccc2Cc2cccc(O)c21`, for which the MST in series [1] was found to be 391 days. Besides, the Activity result in [2] was “Toxic”.

`CC(=O)Oc1cccc2c1C(=O)c1c(cccc1OC(C)=O)C2`: the Activity result in [3] is on record as “Toxic”.

With `O=C1c2ccccc2Cc2ccc(O)c(O)c21`, in [4], the Activity result was “Non-toxic”.

With `O=C1c2c(O)cccc2C(O)c2cccc(O)c21`, the Activity entry in [5] is recorded as “Non-toxic”.

On to `CC(=O)Oc1cccc2c1C(=O)C=CC2=O`, for which the Activity result in series [6] was “Toxic”.

In the case of `CCCCCCCCCCCCCC(=O)Oc1cccc2c1C(=O)c1c(cccc1OC(=O)CCCCCCCCCCCCC)C2`, the Activity entry in [7] is listed as “Non-toxic”.

For the compound `CCCCCCCCCCCCCC(=O)C1c2cccc(O)c2C(=O)c2c(O)cccc21`, the Activity entry in series [8] is given as “Toxic”. Also, the MST in series [9] was 423 days.

Take `O=C1c2ccccc2Cc2cc(O)c(O)cc21`: the Activity result in series [4] is “Non-toxic”.

For `Oc1cc2cc3ccccc3cc2cc1O`, the Activity result in [10] was “Non-toxic”.

For `Oc1cccc2cc3ccccc3cc12`, the MST in series [1] amounted to 474 days. The Activity result in [2] is “Toxic”.

Turning to `Oc1cccc2cc3cccc(O)c3cc12`, in [10], the Activity result was “Non-toxic”.

With `O=C1CCCc2cc3cccc(O)c3c(O)c21`, in series [4], the Activity result is given as “Non-toxic”.

Turning to `Oc1cccc2c1Cc1c(O)cccc1C2`, the Activity result in series [4] was “Non-toxic”.

With `CCCCCCCCCCCCCC(=O)Oc1cccc2c1C(=O)C=CC2=O`, the Activity result in series [11] was “Non-toxic”.

Take `CC(=O)C1c2cccc(O)c2C(=O)c2c(O)cccc21`: the Activity entry in series [12] is recorded as “Toxic”.

Consider `O=C(c1ccccc1O)c1ccccc1O` [2,2'-DIHYDROXYBENZPHENONE], for which, in [10], the Activity entry is “Non-toxic”.

On to `O=C1c2c(O)cccc2Cc2cccc(O)c21` [ANTHRALIN], for which the “log K” value in [13] was determined as 9.56; in series [14], 9.16; in [16], 9.06; in [17], 9.23; in series [18] it was 9.19. For the same compound, the outcome in series [15] was Active.

In the case of `O=C1c2cccc(O)c2C(=O)c2c(O)cccc21` [DANTHRON], the “log K” value in series [19] was 5.53; in [23], 5.77; in [25] it was 5.58; in series [26], 10.03; in [27], 5.62. Also, the outcome in series [20], in series [21], in series [22], in [24] and in series [15] was Active.

Turning to `O=C1C=CC(=O)c2c(O)cccc21` [JUGLONE], the Activity entry in [28] is “Toxic”.
